Here are results for 31 compounds from ChEMBL document CHEMBL1128504, “Novel, potent, and orally active substance P antagonists: synthesis and antagonist activity of N-benzylcarboxamide derivatives of pyrido[3,4-b]pyridine” (J Med Chem, 1995).

For orientation: ED50 means the midpoint of the dose-response relation. Usually IC50 stands for the concentration that inhibits the measured activity by half. By inhibition in vivo is commonly meant the drop in the measured response relative to a control, in per cent. A lower inhibition in vivo goes with a response near the control.

The subject of test [1] is Cavia porcellus. As to the kind of experiment: Inhibition of capsaicin-induced plasma extravasation in guinea-pig trachea on intravenous administration. It is filed as functional.
The target of the next test is Substance-P receptor (Homo sapiens, UniProt P25103). Put plainly: Inhibition of [125I]-BH-Substance P binding to tachykinin receptor 1 in human IM-9 cells. The test is classed as cell-based.
Chain of Substance-P receptor (P25103 whole entry, the tested form may be a part): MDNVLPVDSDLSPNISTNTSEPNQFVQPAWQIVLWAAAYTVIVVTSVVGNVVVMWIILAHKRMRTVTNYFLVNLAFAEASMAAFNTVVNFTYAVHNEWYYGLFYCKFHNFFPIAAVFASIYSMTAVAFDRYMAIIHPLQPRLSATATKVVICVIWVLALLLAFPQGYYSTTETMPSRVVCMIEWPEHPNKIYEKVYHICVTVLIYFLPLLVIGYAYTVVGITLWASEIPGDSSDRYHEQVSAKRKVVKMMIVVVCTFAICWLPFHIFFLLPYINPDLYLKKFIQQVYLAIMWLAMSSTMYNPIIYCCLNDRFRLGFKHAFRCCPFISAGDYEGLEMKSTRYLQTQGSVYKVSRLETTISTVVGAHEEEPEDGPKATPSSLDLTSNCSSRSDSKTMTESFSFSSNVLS
Test [2] has as its system Cavia porcellus. As to the kind of experiment: Inhibition of capsaicin-induced plasma extravasation in guinea-pig trachea on peroral administration. To be noted: po. It is filed as functional. Put shortly: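 Male Hartley guinea pigs (n = 6); sample given orally 45 min before pentobarbital 35 mg/kg ip. Capsaicin […] plus Evans' blue 20 mg/kg iv in ethanol-saline (3:7); trachea removed 10 min later after saline perfusion. Dye extracted in acetone-sodium sulfate and read at 620 nm per g tissue. Inhibition calculated relative to blank and control means.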

The test system of test [3] is Cavia porcellus. Put plainly: Percent inhibition of capsaicin-induced plasma extravasation in guinea-pig trachea at 3 mg/kg intravenous administration. The test is classed as functional.

Compound `Cc1cc2c(-c3ccccc3)c(C(=O)N(C)Cc3cc(C(F)(F)F)cc(C(F)(F)F)c3)n(C)c(=O)c2cc1C` returned an ED50 in the test on Cavia porcellus [1] of 0.49 mg/kg.
The compound `COc1ccccc1CNC(=O)c1c(-c2ccccc2C)c2ccccc2c(=O)n1C` came in with an IC50 at Substance-P receptor of 470 nM.
In turn, `Cc1cc(C)cc(CN(C)C(=O)c2c(-c3ccccc3C)c3ccccc3c(=O)n2C)c1` showed an IC50 on Substance-P receptor of 32 nM.
Take `CN(Cc1cc(C(F)(F)F)cc(C(F)(F)F)c1)C(=O)c1c(-c2ccc(F)cc2)c2cccnc2c(=O)n1C`: the IC50 on Substance-P receptor was found to be 0.21 nM. The ED50 in the test on Cavia porcellus [1] amounted to 0.017 mg/kg; with Cavia porcellus [2], 0.068 mg/kg.
Regarding `CN(Cc1c(-c2ccccc2)c2ccccc2c(=O)n1C)C(=O)Cc1cc(C(F)(F)F)cc(C(F)(F)F)c1`, the IC50 at Substance-P receptor worked out at 110 nM.
`COc1ccccc1CNCc1c(-c2ccccc2)c2ccccc2c(=O)n1C`: on Substance-P receptor, the half-maximal inhibitory concentration (IC50) was found to be 460 nM.
At Substance-P receptor, `Cc1cc2c(-c3ccccc3)c(NC(=O)N(C)Cc3cc(C(F)(F)F)cc(C(F)(F)F)c3)n(C)c(=O)c2cc1C` displayed an IC50 of 54 nM.
In the case of `Cc1cc(C)cc(CN(C)C(=O)Nc2c(-c3ccccc3)c3cc(C)c(C)cc3c(=O)n2C)c1`, on Substance-P receptor, the IC50 was 28 nM.
As for `CN(Cc1cc(C(F)(F)F)cc(C(F)(F)F)c1)C(=O)c1c(-c2ccc(F)cc2)c2ccccc2c(=O)n1C`, the half-inhibitory concentration (IC50) at Substance-P receptor was found to be 0.4 nM. Also, the ED50 with Cavia porcellus [1] turned out to be 0.063 mg/kg; with Cavia porcellus [2], 1 mg/kg.
`Cc1cc2c(-c3ccccc3)c(NC(=O)N(C)Cc3ccccc3)n(C)c(=O)c2cc1C` came in with an inhibition in vivo at 3 mg/kg in the test on Cavia porcellus [3] of 57.3%.
At Substance-P receptor, `Cc1cc2c(-c3ccccc3)c(CNCc3cc(C(F)(F)F)cc(C(F)(F)F)c3)n(C)c(=O)c2cc1C` yielded an IC50 of 250 nM.
`COc1ccccc1CNCc1c(-c2ccccc2)c2cc(C)c(C)cc2c(=O)n1C` gave an inhibition in vivo at 3 mg/kg in the test with Cavia porcellus [3] of 36.3%.
At Substance-P receptor, `COc1ccccc1CN(C)Cc1c(-c2ccccc2)c2cc(C)c(C)cc2c(=O)n1C` had an IC50 of 800 nM.
For the compound `Cn1c(C(=O)NCc2cc(C(F)(F)F)cc(C(F)(F)F)c2)c(-c2ccc(F)cc2)c2cccnc2c1=O`, on Substance-P receptor, the IC50 was 1.1 nM. For the same compound, the 50% effect level with Cavia porcellus [1] (ED50) was put at a dose of 0.48 mg/kg.
As for `Cc1ccccc1-c1c(C(=O)NCc2cc(C(F)(F)F)cc(C(F)(F)F)c2)n(C)c(=O)c2ccccc12`, the ED50 in the test on Cavia porcellus [1] was 1.1 mg/kg.
On Substance-P receptor, `Cc1cccc(NC(=O)Nc2c(-c3ccccc3)c3cc(C)c(C)cc3c(=O)n2C)c1` showed an IC50 of 840 nM.
Take `CN(Cc1ccccc1)C(=O)Nc1c(-c2ccccc2)c2ccccc2c(=O)n1C`: the IC50 on Substance-P receptor amounted to 1100 nM.
The compound `COc1ccccc1CN(C)C(=O)c1c(-c2ccc(F)cc2)c2cccnc2c(=O)n1C` came in with a median effective dose (ED50) in the test with Cavia porcellus [1] of 0.084 mg/kg.
Take `CN(Cc1ccccc1Cl)C(=O)Nc1c(-c2ccc(F)cc2)c2ccccc2c(=O)n1C`: the 50% inhibitory concentration (IC50) on Substance-P receptor was 480 nM.
Regarding `COc1ccccc1CNC(=O)c1c(-c2ccccc2)c2ccccc2c(=O)n1C`, on Substance-P receptor, the IC50 was 860 nM.
With `COc1ccccc1CN[C@H]1CCCN[C@H]1c1ccccc1` [CP-99994], the ED50 in the test on Cavia porcellus [1] came to 0.017 mg/kg; in the test on Cavia porcellus [2], 8.7 mg/kg.
Compound `CN(Cc1cc(C(F)(F)F)cc(C(F)(F)F)c1)C(=O)c1c(-c2ccccc2)c2cccnc2c(=O)n1C` displayed an IC50 at Substance-P receptor of 0.25 nM. For the same compound, the ED50 in the test with Cavia porcellus [1] is 0.027 mg/kg; in the test with Cavia porcellus [2], 0.17 mg/kg.
`Cc1ccc(-c2c(C(=O)N(C)Cc3cc(C)cc(C)c3)n(C)c(=O)c3ncccc23)cc1` returned an IC50 on Substance-P receptor of 4.4 nM.
As to `Cc1ccccc1-c1c(C(=O)N(C)Cc2cc(C(F)(F)F)cc(C(F)(F)F)c2)n(C)c(=O)c2ccccc12`, the median effective dose (ED50) in the test with Cavia porcellus [1] worked out at 0.18 mg/kg; in the test on Cavia porcellus [2] it was 0.81 mg/kg.
At Substance-P receptor, `Cc1ccc(-c2c(C(=O)N(C)Cc3cc(Cl)cc(Cl)c3)n(C)c(=O)c3ncccc23)cc1` showed an IC50 of 3.4 nM.
With `Cc1cc2c(-c3ccccc3)c(NC(=O)N(C)Cc3ccccc3Cl)n(C)c(=O)c2cc1C`, the inhibition in vivo at 3 mg/kg with Cavia porcellus [3] was found to be 58.5%.
For the compound `Cc1cc(C)cc(CN(C)C(=O)c2c(-c3ccc(F)cc3)c3cccnc3c(=O)n2C)c1`, at Substance-P receptor, the IC50 came out at 5.1 nM.
The compound `CN(Cc1cc(C(F)(F)F)cc(C(F)(F)F)c1)Cc1c(-c2ccccc2)c2ccccc2c(=O)n1C` yielded an IC50 on Substance-P receptor of 600 nM.
Turning to `Cc1cc2c(-c3ccccc3)c(NC(=O)NCc3ccccc3)n(C)c(=O)c2cc1C`, the IC50 at Substance-P receptor came out at 140 nM.
Same read-out and setting: the result for `CN(Cc1ccccc1Cl)C(=O)c1c(-c2ccc(F)cc2)c2cccnc2c(=O)n1C` reads 32 nM.
On Substance-P receptor, `Cc1ccc(-c2c(C(=O)N(C)Cc3cc(C(F)(F)F)cc(C(F)(F)F)c3)n(C)c(=O)c3ncccc23)cc1` [7-METHYL-8-OXO-5-P-TOLYL-7,8-DIHYDRO-[1,7]NAPHTHYRIDINE-6-CARBOXYLIC ACID (3,5-BIS-TRIFLUOROMETHYL-BENZYL)-METHYL-AMIDE (STRUCTURAL MIX)] returned an IC50 of 7 nM. For the same compound, in the test with Cavia porcellus [2], it took a dose of 0.11 mg/kg to reach the 50% effect level (ED50).
